Laboratory results as given in ChEMBL document CHEMBL1833861 (J Med Chem, 2011).
The source made the active and inactive calls. No cut-off for these calls is given here.

Assays:
[1] = molecular target: 5-hydroxytryptamine receptor 2A (Homo sapiens) (UniProt P28223); assay: Binding affinity to 5HT2A receptor at 10 uM by radioligand displacement assay
[2] = molecular target: D(2) dopamine receptor (Homo sapiens) (UniProt P14416); assay: Binding affinity to dopamine D2 receptor at 10 uM by radioligand displacement assay
[3] = molecular target: Muscarinic acetylcholine receptor M2 (Homo sapiens) (UniProt P08172); assay: Binding affinity to muscarinic M2 receptor at 10 uM by radioligand displacement assay
[4] = Inhibition of cytochrome P450; format: ADME
Summary of the method: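 Inhibitory potential tested against nine different CYP450 enzymes.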

[5] = molecular target: Histamine H4 receptor (Homo sapiens) (UniProt Q9H3N8); assay: Binding affinity to histamine H4 receptor at 10 uM by radioligand displacement assay
[6] = molecular target: T1, Kappa-type opioid receptor (Homo sapiens, UniProt P41145); assay: Binding affinity to kappa opioid receptor at 10 uM by radioligand displacement assay
T1 sequence (P41145 whole entry): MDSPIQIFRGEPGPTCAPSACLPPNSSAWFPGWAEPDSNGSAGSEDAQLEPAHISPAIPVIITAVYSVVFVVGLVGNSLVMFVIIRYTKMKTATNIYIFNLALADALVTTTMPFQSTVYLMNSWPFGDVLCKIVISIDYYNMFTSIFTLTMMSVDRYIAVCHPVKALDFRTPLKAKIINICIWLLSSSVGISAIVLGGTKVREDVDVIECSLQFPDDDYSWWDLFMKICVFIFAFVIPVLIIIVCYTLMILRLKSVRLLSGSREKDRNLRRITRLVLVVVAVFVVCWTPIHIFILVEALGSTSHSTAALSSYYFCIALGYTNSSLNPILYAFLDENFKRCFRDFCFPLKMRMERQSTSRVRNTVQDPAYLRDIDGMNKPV

[7] = molecular target: T2, Neuronal acetylcholine receptor; alpha4/beta2 (Rattus norvegicus, UniProt P09483+P12390); assay: Displacement of [3H]epibatidine from rat alpha4beta2 receptor expressed in HEK cells; format: cell-based, HEK293
T2 sequence (P09483 whole entry): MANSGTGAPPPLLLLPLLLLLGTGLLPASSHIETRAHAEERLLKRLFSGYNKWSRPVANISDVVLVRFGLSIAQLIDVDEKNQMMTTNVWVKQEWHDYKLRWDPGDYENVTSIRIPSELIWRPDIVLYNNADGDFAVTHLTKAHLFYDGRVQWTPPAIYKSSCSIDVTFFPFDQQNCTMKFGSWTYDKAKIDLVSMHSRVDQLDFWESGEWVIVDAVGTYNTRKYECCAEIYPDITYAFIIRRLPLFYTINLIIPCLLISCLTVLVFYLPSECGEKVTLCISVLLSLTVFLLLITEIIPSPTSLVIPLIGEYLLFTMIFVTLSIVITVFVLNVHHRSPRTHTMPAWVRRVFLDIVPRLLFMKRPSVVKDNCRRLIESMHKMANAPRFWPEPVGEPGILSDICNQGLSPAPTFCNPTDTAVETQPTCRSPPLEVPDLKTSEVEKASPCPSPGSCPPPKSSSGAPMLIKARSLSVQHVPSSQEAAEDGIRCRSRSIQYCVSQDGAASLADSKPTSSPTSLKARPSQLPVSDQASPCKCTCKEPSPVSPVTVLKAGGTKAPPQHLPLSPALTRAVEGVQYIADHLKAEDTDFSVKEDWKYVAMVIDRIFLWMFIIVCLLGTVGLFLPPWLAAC
T2 sequence (P12390 whole entry): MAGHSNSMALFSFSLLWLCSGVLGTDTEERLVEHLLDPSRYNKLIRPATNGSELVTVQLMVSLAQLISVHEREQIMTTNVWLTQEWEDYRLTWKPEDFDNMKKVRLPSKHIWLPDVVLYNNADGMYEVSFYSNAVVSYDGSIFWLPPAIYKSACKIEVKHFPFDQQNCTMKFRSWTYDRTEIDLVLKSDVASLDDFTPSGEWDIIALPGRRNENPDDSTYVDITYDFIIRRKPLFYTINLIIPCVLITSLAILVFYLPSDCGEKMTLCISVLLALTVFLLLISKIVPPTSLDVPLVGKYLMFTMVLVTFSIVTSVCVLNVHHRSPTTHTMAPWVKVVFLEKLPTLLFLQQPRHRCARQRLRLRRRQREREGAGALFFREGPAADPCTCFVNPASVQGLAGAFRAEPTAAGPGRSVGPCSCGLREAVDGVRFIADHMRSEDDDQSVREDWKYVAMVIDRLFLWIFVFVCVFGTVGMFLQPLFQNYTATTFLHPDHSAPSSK
Summary of the method: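 Competition binding of [3H]epibatidine to membrane fractions from HEK cells stably transfected with rat α4 and β2 subunits; Ki values for blockade of specific binding.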

[8] = molecular target: 5-hydroxytryptamine receptor 2C (Homo sapiens) (UniProt P28335); assay: Binding affinity to 5HT2C receptor at 10 uM by radioligand displacement assay
[9] = system: Mus musculus; assay: Antidepressant activity in BALB/cJ mouse assessed as decrease in immobility time at 10 mg/kg, po after 30 mins by forced swim test; format: functional, organism-based; design: dose 10 mg/kg
Summary of the method: (§1)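 Male BALB/cJ mice, 8–10 weeks old, dosed by oral gavage with compound in injectable water (10 mL/kg). Sertraline served as positive control. Forced swim begins 30 min after dosing, in a cylinder with 12 cm of 23 ± 1 °C water; total immobility recorded over 6 min. ANOVA followed by Newman-Keuls post hoc test.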

[10] = molecular target: Histamine H3 receptor (Homo sapiens) (UniProt Q9Y5N1); assay: Binding affinity to histamine H3 receptor at 10 uM by radioligand displacement assay
[11] = molecular target: Sodium-dependent noradrenaline transporter (Homo sapiens) (UniProt P23975); assay: Binding affinity to NET at 10 uM by radioligand displacement assay
[12] = molecular target: T1, Kappa-type opioid receptor; assay: Binding affinity to kappa opioid receptor by radioligand displacement assay
[13] = molecular target: Beta-2 adrenergic receptor (Homo sapiens) (UniProt P07550); assay: Binding affinity to beta2 adrenergic receptor at 10 uM by radioligand displacement assay
[14] = molecular target: D(1B) dopamine receptor (Homo sapiens) (UniProt P21918); assay: Binding affinity to dopamine D5 receptor at 10 uM by radioligand displacement assay
[15] = molecular target: Neuronal acetylcholine receptor; alpha2/beta2 (Rattus norvegicus, UniProt P12389+P12390); assay: Displacement of [3H]epibatidine from rat alpha2beta2 receptor; format: protein-complex assay
[16] = molecular target: Neuronal acetylcholine receptor; alpha3/beta2 (Rattus norvegicus, UniProt P04757+P12390); assay: Displacement of [3H]epibatidine from rat alpha3beta2 receptor; format: protein-complex assay
Neuronal acetylcholine receptor; alpha3/beta2, sequence (P04757 whole entry): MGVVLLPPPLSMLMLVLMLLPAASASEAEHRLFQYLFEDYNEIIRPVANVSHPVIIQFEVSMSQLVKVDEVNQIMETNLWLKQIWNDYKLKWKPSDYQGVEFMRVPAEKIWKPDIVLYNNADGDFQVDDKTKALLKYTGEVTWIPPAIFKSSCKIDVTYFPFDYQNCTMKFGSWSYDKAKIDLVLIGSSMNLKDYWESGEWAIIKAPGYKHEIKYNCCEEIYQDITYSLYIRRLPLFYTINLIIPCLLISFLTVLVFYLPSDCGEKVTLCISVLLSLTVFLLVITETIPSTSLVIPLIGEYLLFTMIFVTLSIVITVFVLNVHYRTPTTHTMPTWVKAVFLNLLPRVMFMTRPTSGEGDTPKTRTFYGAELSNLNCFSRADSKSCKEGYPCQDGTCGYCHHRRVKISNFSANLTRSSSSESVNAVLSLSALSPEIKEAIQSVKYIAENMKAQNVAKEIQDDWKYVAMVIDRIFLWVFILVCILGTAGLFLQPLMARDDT
Neuronal acetylcholine receptor; alpha3/beta2, sequence (P12390 whole entry): as the sequence (P12390 whole entry) above

[17] = molecular target: Alpha-1A adrenergic receptor (Homo sapiens) (UniProt P35348); assay: Binding affinity to alpha1A adrenergic receptor at 10 uM by radioligand displacement assay
[18] = molecular target: 5-hydroxytryptamine receptor 1B (Homo sapiens) (UniProt P28222); assay: Binding affinity to 5HT1B receptor at 10 uM by radioligand displacement assay
[19] = molecular target: Alpha-2C adrenergic receptor (Homo sapiens) (UniProt P18825); assay: Binding affinity to Alpha-2C adrenergic receptor at 10 uM by radioligand displacement assay
[20] = molecular target: Histamine H2 receptor (Homo sapiens) (UniProt P25021); assay: Binding affinity to histamine H2 receptor at 10 uM by radioligand displacement assay
[21] = molecular target: Sigma non-opioid intracellular receptor 1 (Homo sapiens) (UniProt Q99720); assay: Binding affinity to sigma1 receptor at 10 uM by radioligand displacement assay
Sigma non-opioid intracellular receptor 1 (Homo sapiens), sequence (Q99720 whole entry): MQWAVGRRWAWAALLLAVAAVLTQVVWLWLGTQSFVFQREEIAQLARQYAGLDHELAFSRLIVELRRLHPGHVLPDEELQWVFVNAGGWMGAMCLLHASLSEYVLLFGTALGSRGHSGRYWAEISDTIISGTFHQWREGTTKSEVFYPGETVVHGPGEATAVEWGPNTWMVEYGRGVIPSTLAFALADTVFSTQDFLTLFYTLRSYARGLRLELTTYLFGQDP

[22] = system: Mus musculus; assay: Antidepressant activity in BALB/cJ mouse assessed as decrease in immobility time at 1 mg/kg, po after 30 mins by forced swim test; format: functional, organism-based; design: dose 1 mg/kg; summary of the method: as §1
[23] = molecular target: Beta-1 adrenergic receptor (Homo sapiens) (UniProt P08588); assay: Binding affinity to beta1 adrenergic receptor at 10 uM by radioligand displacement assay
[24] = molecular target: T3, Neuronal acetylcholine receptor; alpha4/beta2 (Homo sapiens, UniProt P17787+P43681); assay: Antagonist activity at human alpha4beta2 nAChR expressed in SH-EP1 cells assessed as inhibition of carbamylcholine-induced 86Rb+ ion efflux by liquid scintillation counting relative to mecamylamine; format: functional, cell-based
T3 sequence (P17787 whole entry): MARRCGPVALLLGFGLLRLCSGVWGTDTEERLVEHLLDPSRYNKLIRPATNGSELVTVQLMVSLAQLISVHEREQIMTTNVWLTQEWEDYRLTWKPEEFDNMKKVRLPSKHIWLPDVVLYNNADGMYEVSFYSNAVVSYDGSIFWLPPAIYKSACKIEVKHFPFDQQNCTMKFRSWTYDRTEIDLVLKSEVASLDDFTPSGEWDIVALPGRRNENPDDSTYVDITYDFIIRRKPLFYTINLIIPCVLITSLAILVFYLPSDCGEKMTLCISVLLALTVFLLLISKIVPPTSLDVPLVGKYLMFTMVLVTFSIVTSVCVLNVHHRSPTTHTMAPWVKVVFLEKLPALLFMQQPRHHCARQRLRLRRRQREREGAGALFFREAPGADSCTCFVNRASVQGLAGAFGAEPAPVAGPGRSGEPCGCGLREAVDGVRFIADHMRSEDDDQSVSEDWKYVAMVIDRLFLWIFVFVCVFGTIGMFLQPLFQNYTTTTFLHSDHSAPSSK
T3 sequence (P43681 whole entry): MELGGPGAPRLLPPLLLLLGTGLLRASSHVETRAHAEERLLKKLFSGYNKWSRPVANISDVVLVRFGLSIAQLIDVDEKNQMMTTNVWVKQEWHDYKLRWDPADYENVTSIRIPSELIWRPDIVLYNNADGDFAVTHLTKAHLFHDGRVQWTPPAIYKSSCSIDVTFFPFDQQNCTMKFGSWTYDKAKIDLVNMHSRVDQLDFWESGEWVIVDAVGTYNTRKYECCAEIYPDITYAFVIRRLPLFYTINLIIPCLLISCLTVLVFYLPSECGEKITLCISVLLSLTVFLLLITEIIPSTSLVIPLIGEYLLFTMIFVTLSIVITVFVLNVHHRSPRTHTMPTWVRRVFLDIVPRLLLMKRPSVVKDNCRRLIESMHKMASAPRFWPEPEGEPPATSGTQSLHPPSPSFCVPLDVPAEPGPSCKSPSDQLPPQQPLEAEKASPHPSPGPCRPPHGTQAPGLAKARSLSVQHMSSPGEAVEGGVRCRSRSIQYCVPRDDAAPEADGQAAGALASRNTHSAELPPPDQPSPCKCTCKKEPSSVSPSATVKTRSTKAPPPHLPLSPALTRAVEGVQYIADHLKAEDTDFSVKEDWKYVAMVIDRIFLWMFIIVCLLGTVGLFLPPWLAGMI

[25] = molecular target: 5-hydroxytryptamine receptor 1A (Homo sapiens) (UniProt P08908); assay: Binding affinity to 5HT1A receptor at 10 uM by radioligand displacement assay
[26] = molecular target: Neuronal acetylcholine receptor; alpha2/beta4 (Rattus norvegicus, UniProt P12389+P12392); assay: Displacement of [3H]epibatidine from rat alpha2beta4 receptor; format: protein-complex assay
[27] = molecular target: Neuronal acetylcholine receptor; alpha3/beta4 (Rattus norvegicus, UniProt P04757+P12392); assay: Displacement of [3H]epibatidine from rat alpha3beta4 nAChR receptor; format: protein-complex assay
Neuronal acetylcholine receptor; alpha3/beta4, sequence (P04757 whole entry): as the sequence (P04757 whole entry) above
Neuronal acetylcholine receptor; alpha3/beta4, sequence (P12392 whole entry): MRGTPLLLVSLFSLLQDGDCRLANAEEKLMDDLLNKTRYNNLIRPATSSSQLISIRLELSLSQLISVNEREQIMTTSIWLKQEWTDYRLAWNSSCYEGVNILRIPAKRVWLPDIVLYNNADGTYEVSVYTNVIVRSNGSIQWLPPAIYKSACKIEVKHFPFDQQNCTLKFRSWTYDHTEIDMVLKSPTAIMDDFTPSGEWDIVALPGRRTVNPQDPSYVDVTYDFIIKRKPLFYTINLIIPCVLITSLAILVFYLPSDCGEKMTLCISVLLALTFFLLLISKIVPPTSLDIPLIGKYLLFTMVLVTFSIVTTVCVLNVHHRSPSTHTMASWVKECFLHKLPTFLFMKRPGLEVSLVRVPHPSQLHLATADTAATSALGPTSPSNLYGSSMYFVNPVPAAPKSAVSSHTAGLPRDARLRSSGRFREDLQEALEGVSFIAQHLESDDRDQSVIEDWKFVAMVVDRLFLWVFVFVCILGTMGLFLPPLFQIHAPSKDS

[28] = molecular target: T3, Neuronal acetylcholine receptor; alpha4/beta2; assay: Antagonist activity at human alpha4beta2 nAChR expressed in SH-EP1 cells assessed as inhibition of carbamylcholine-induced 86Rb+ ion efflux by liquid scintillation counting; format: functional, cell-based
[29] = system: Mus musculus; assay: Antidepressant activity in BALB/cJ mouse assessed as decrease in immobility time at 3 mg/kg, po after 30 mins by forced swim test; format: functional, organism-based; design: dose 3 mg/kg; summary of the method: as §1
[30] = molecular target: Delta-type opioid receptor (Homo sapiens) (UniProt P41143); assay: Binding affinity to delta opioid receptor at 10 uM by radioligand displacement assay
[31] = molecular target: Muscarinic acetylcholine receptor M3 (Homo sapiens) (UniProt P20309); assay: Binding affinity to muscarinic M3 receptor at 10 uM by radioligand displacement assay
[32] = molecular target: Muscarinic acetylcholine receptor M4 (Homo sapiens) (UniProt P08173); assay: Binding affinity to muscarinic M4 receptor at 10 uM by radioligand displacement assay
[33] = molecular target: 5-hydroxytryptamine receptor 1D (Homo sapiens) (UniProt P28221); assay: Binding affinity to 5HT1D receptor at 10 uM by radioligand displacement assay
[34] = molecular target: Alpha-2A adrenergic receptor (Homo sapiens) (UniProt P08913); assay: Binding affinity to alpha2A adrenergic receptor at 10 uM by radioligand displacement assay
Alpha-2A adrenergic receptor (Homo sapiens), sequence (P08913 whole entry): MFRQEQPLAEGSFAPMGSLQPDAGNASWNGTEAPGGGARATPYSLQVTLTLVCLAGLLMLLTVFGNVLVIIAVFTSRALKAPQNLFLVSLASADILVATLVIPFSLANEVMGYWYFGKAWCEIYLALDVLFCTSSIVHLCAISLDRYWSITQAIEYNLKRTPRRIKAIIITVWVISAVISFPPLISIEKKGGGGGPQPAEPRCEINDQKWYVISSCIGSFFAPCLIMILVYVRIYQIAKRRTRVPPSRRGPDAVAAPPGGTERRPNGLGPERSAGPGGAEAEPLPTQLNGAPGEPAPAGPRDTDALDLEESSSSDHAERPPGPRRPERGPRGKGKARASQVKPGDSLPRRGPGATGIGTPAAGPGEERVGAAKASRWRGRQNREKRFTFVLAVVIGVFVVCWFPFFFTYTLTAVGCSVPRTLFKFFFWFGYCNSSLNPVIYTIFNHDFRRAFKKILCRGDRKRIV

[35] = system: Mus musculus; assay: Antidepressant activity in BALB/cJ mouse assessed as decrease in immobility time at 1 mg/kg, ip after 30 mins by forced swim test; format: functional, organism-based; design: dose 1 mg/kg
Summary of the method: (§2)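 Male BALB/cJ mice, 8–10 weeks old; compound in injectable water given ip at 10 mL/kg. Sertraline (10 or 20 mg/kg) served as positive control. 30 min post-dose, each mouse placed in a glass cylinder with 12 cm of 23 ± 1 °C water; immobility (floating) timed over a 6 min trial. n = 10/group; ANOVA with post hoc test.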

[36] = molecular target: T3, Neuronal acetylcholine receptor; alpha4/beta2; assay: Agonist activity at human alpha4beta2 nAChR expressed in human SH-EP1 cells assessed as increase of carbamylcholine-induced 86Rb+ ion efflux by liquid scintillation counting; format: functional, cell-based
[37] = molecular target: T2, Neuronal acetylcholine receptor; alpha4/beta2; assay: Displacement of [3H]epibatidine from rat alpha4beta2 nAChR receptor; format: protein-complex assay
[38] = molecular target: Muscarinic acetylcholine receptor M1 (Homo sapiens) (UniProt P11229); assay: Binding affinity to muscarinic M1 receptor at 10 uM by radioligand displacement assay
[39] = system: Plasma; assay: Plasma protein binding in CD1 mouse at 10 uM; format: ADME, cell-free
[40] = molecular target: Mu-type opioid receptor (Homo sapiens) (UniProt P35372); assay: Binding affinity to MOR at 10 uM by radioligand displacement assay
[41] = system: Mus musculus; assay: Antidepressant activity in BALB/cJ mouse assessed as decrease in immobility time at 3 mg/kg, ip after 30 mins by forced swim test; format: functional, organism-based; design: dose 3 mg/kg; summary of the method: as §2
[42] = organism: Rattus norvegicus; assay: Selectivity ratio of Ki for rat alpha4beta2 nAChR over Ki for rat alpha3beta4 nAChR
[43] = molecular target: Alpha-1D adrenergic receptor (Homo sapiens) (UniProt P25100); assay: Binding affinity to Alpha-1D adrenergic receptor at 10 uM by radioligand displacement assay
[44] = system: Liver; assay: Metabolic stability in mouse liver microsomes at 1 uM; format: ADME, Microsome
[45] = molecular target: 5-hydroxytryptamine receptor 7 (Homo sapiens) (UniProt P34969); assay: Binding affinity to 5HT7 receptor at 10 uM by radioligand displacement assay
[46] = molecular target: T3, Neuronal acetylcholine receptor; alpha4/beta2; assay: Agonist activity at human alpha4beta2 nAChR expressed in human SH-EP1 cells assessed as increase of carbamylcholine-induced 86Rb+ ion efflux by liquid scintillation counting relative to carbamylcholine; format: functional, cell-based
[47] = Binding affinity to rat benzodiazepine receptor at 10 uM by radioligand displacement assay
[48] = molecular target: D(3) dopamine receptor (Homo sapiens) (UniProt P35462); assay: Binding affinity to dopamine D3 receptor at 10 uM by radioligand displacement assay
[49] = molecular target: 5-hydroxytryptamine receptor 6 (Homo sapiens) (UniProt P50406); assay: Binding affinity to 5HT6 receptor at 10 uM by radioligand displacement assay
[50] = molecular target: D(4) dopamine receptor (Homo sapiens) (UniProt P21917); assay: Binding affinity to dopamine D4 receptor at 10 uM by radioligand displacement assay
[51] = molecular target: Sodium-dependent serotonin transporter (Homo sapiens) (UniProt P31645); assay: Binding affinity to SERT at 10 uM by radioligand displacement assay
[52] = molecular target: Neuronal acetylcholine receptor; alpha4/beta4 (Rattus norvegicus, UniProt P09483+P12392); assay: Displacement of [3H]epibatidine from rat alpha4beta4 nAChR receptor; format: protein-complex assay
Neuronal acetylcholine receptor; alpha4/beta4, sequence (P09483 whole entry): as the sequence (P09483 whole entry) above
Neuronal acetylcholine receptor; alpha4/beta4, sequence (P12392 whole entry): as the sequence (P12392 whole entry) above

[53] = system: Liver microsomes; assay: Metabolic stability in human liver microsomes at 1 uM; format: ADME, Microsome
[54] = Binding affinity to sigma2 receptor at 10 uM by radioligand displacement assay
[55] = molecular target: Alpha-2B adrenergic receptor (Homo sapiens) (UniProt P18089); assay: Binding affinity to alpha2B adrenergic receptor at 10 uM by radioligand displacement assay
Alpha-2B adrenergic receptor (Homo sapiens), sequence (P18089 whole entry): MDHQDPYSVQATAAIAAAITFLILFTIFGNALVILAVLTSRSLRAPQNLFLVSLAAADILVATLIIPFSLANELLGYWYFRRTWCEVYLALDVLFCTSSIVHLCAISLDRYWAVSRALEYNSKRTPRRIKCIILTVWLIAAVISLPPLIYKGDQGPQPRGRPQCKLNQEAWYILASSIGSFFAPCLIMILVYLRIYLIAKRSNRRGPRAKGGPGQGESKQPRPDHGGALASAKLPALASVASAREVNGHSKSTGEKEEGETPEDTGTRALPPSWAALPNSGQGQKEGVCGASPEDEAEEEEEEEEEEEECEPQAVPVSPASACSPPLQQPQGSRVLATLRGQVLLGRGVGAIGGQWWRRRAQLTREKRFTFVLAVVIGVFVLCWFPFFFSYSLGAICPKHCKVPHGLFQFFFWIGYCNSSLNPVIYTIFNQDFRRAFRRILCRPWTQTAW

[56] = molecular target: 5-hydroxytryptamine receptor 1E (Homo sapiens) (UniProt P28566); assay: Binding affinity to 5HT1E receptor at 10 uM by radioligand displacement assay
[57] = molecular target: Alpha-1B adrenergic receptor (Homo sapiens) (UniProt P35368); assay: Binding affinity to Alpha-1B adrenergic receptor at 10 uM by radioligand displacement assay
[58] = Binding affinity to GABAA receptor at 10 uM by radioligand displacement assay
[59] = Binding affinity to 5HT3 receptor at 10 uM by radioligand displacement assay
[60] = molecular target: 5-hydroxytryptamine receptor 2B (Homo sapiens) (UniProt P41595); assay: Binding affinity to 5HT2B receptor at 10 uM by radioligand displacement assay
[61] = molecular target: D(1A) dopamine receptor (Homo sapiens) (UniProt P21728); assay: Binding affinity to dopamine D1 receptor at 10 uM by radioligand displacement assay

Cl.OCCCc1cc(-c2cncc(OC[C@@H]3CCN3)c2)on1
inhibition [1]: 22.2%
inhibition [2]: 19.8%
inhibition [3]: 11.4%
inhibition (INH) [4]: Not Active
inhibition [5]: -4.4%
inhibition [6]: 20%
Ki [7]: 0.67 nM
inhibition [8]: 14.6%
Activity [9]: Active
inhibition [10]: 6.2%
inhibition [11]: 14.2%
Ki [12]: > 10000 nM
inhibition [13]: -1%
inhibition [14]: -1.8%
Ki [15]: 0.9 nM
Ki [16]: 16 nM
inhibition [17]: -9.5%
inhibition [18]: -9.9%
inhibition [19]: 22%
inhibition [20]: 42.6%
inhibition [21]: 25.9%
Activity [22]: inactive
inhibition [23]: -3.2%
Efficacy [24]: 68%
inhibition [25]: 0.3%
Ki [26]: 1410 nM
Ki [27]: > 10000 nM
IC50 [28]: 61 nM
Activity [29]: inactive
inhibition [30]: 6.4%
inhibition [31]: -6.8%
inhibition [32]: 2%
inhibition [33]: 7.1%
inhibition [34]: -0.5%
Activity [35]: inactive
EC50 [36]: 36 nM
Ki [37]: 0.67 nM
inhibition [38]: 2%
PPB [39]: 26%
inhibition [40]: 14.2%
Activity [41]: Active
Ratio Ki [42]: 15000
inhibition [43]: 2.9%
Stability [44]: Stable
inhibition [45]: 16.2%
Efficacy [46]: 13%
inhibition [47]: 21.7%
inhibition [48]: 15.3%
inhibition [49]: 22.3%
inhibition [50]: 19.8%
inhibition [51]: -0.6%
Ki [52]: 182 nM
Stability [53]: Stable
inhibition [54]: -4.3%
inhibition [55]: 10.8%
inhibition [56]: 4.1%
inhibition [57]: -0.4%
inhibition [58]: 26.9%
inhibition [59]: 18.8%
inhibition [60]: 17.7%
inhibition [61]: -3.3%
